Laboratory results from ChEMBL document CHEMBL4513216, “Probing the Open Global Health Chemical Diversity Library for Multistage-Active Starting Points for Next-Generation Antimalarials” (ACS Infect Dis, 2020).

Assay: Toxicity liver stage against HepG2, at 10uM
Assay type: cell-based
Parameters: test concentration 10 uM, cell line HepG2-A16-CD81EGFP
Conditions: human, HepG2-A16-CD81EGFP cells; read-out: INHIBITION
How it was run: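 Uninfected HepG2-A16-CD81EGFP cells, 3 × 10^3 per well, 1536-well, plated on prespotted compound at 10 μM final, parasite-free screening media added to match infected plates; puromycin 10 μM positive, DMSO 0.5% negative; run in parallel with 48 h PbLuc assay at 37 °C, 5% CO2; viability by CellTiter-Glo luminescence, normalized to controls.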

SMILES | cytotoxicity at 10 µM
CN(C)C(=O)Cn1cc(C(=O)NCCc2ccc(C(F)(F)F)cc2)nn1 | -15.6%
COCC(=O)Nc1ccc([C@@H](O)[C@H]2COCC(=O)N2CC(C)C)cc1 | 17.6%
COCC(=O)N1CCN(C(=O)c2cccs2)[C@@H](C(=O)OC)C1 | -8.64%
O=C(C1CC1)N1CC[C@H](c2nnc(-c3ccccc3F)o2)C1 | 0.705%
CC(=O)c1cc2ncc(C(=O)NC3CCCCC3)cc2[nH]1 | 0.0039%
CC(C)NC(=O)Cn1ccc2c(Cl)cccc21 | 7.46%
CCN(CC)C(=O)Cn1nc(C(C)C)c2cnn(C(C)(C)C)c2c1=O | 0.703%
CN(C)CC1CSCCCN1C(=O)c1ccsc1 (stereo not given) | 5.09%
Cn1nc(CNS(=O)(=O)Cc2ccccc2F)c2c1CCCC2 | -0.0785%
O=C(NCC1CC1)C1CCC2(CCN(C(=O)c3ccco3)CC2)O1 (stereo not given) | 5.91%
Cn1cc(-c2cnc3n2CCC32CCN(S(C)(=O)=O)CC2)cn1 | -127%
c1coc(CN2CCc3onc(Cn4ccnc4)c3C2)c1 | 7.52%
COC(=O)CCC(=O)N1CCC2(CN(Cc3ccc(Cl)cc3)C2)C1 | 5.7%
CCN1CCc2onc(CNc3ncccn3)c2C1 | 0.927%
CCCS(=O)(=O)N1CCC2(CC1)CC(Nc1ncccn1)CO2 (stereo not given) | -0.00726%
O=c1[nH]c2nc(NCC3CCCO3)ncc2c(=O)n1-c1cccc(F)c1 (stereo not given) | -9.24%
O=C(NCCCN1CCOCC1)c1nc(-c2ccc3cc[nH]c3c2)no1 | -0.663%
CNC(=O)CS(=O)(=O)C1CCN(S(=O)(=O)c2ccccc2Br)CC1 | -18.3%
COCc1cccc(S(=O)(=O)NCc2cnn(C)c2C)c1 | -4.02%
CC(=O)N1CCC[C@@H](NCc2ccc(F)cc2)[C@@H]1c1ccc(C)s1 | -22.1%
Cc1cc(-c2cnc(C3CC3)nc2CN(C)C(=O)c2ccccn2)on1 | -45%
CCc1nc2n(n1)CC(Nc1nc(C)cc(N(C)C)n1)CC2 (stereo not given) | 5.02%

SMILES | cytotoxicity at 10 µM
CCn1cc(S(=O)(=O)Nc2ccc3[nH]c(C4CCC4)nc3c2)cn1 | 1.45%
CC(=O)NCC(=O)N(CCc1ccccc1)C1CCOC1 (stereo not given) | 3.02%
NC(=O)[C@@H]1Cc2ccccc2CN1CCC(=O)N1CCOCC1 | -5.82%
CCN(CC)C(=O)Nc1ccc(N2CCSCC2)cc1C | -8.44%
CCNC(=O)CNS(=O)(=O)Cc1cc(-c2ccccc2)no1 | -6.71%
CC(C)Nc1cccc(C(=O)NCC(O)c2cccc(F)c2)c1 (stereo not given) | 4.67%
Cc1cc(CN(C)C(=O)NCc2ccnc(SC(C)(C)C)c2)no1 | 10.4%
CCc1nc(C2CCCN(C(=O)c3c[nH]c(C(C)C)n3)C2)no1 (stereo not given) | -5.43%
CC(=O)Nc1nc(CS(=O)(=O)CCCc2ccccc2)cs1 | -1.2%
CSc1ccc(NC(=O)NCc2nncn2C2CC2)cc1F | 0%
N#Cc1ccnc(N2CCN(CC(O)c3cc(F)ccc3F)CC2)c1 (stereo not given) | 1.31%
O=C(CC1CCCO1)Nc1cccc(N2CCN(CC3CC3)CC2)c1 (stereo not given) | -0.699%
CCN1CCN(C(=O)C2CCCc3[nH]ncc32)CC1 (stereo not given) | -1.21%
Cc1nc(C)n(CC2CN(CCc3ccccn3)CCO2)n1 (stereo not given) | 4.89%
O=C(C1CCCN1c1ncnc2ccsc12)N1CCSCC1 (stereo not given) | 3%
CCc1noc(CC)c1CNC(=O)Nc1cccc([S+](C)[O-])c1 (stereo not given) | 13.4%
Cc1cc(C(=O)N2CCCN(c3nccs3)CC2)c(C)n1C(C)C | 9.48%
CC(C)(CO)CCCNC(=O)NC1(c2cccc(F)c2)CC1 | -4.86%
COCc1noc(-c2cc(Cl)c3c(c2)OCO3)n1 | -4.05%
Cc1cc(C(C)(O)CNC(=O)CCOCC(C)C)c(C)o1 (stereo not given) | 3.94%
CC(Cn1cccn1)NC(=O)NCCN1CCc2ccccc2C1 (stereo not given) | -4.45%
Cc1cc(NC(=O)Cc2ccccc2O)c[nH]c1=O | -2.38%

SMILES | cytotoxicity at 10 µM
CC(C)CN(CC(O)c1ccc(F)cc1)C(=O)c1cnsn1 (stereo not given) | -6.87%
Cc1nsc(N2CCc3sccc3C2)n1 | 7.03%
Cc1nnc(-c2cccc(C#N)c2)n1C1CCN(C2CC2)C1=O (stereo not given) | -11.8%
CC(CO)(NC(=O)Nc1nnc(C(F)F)s1)C1CC1 (stereo not given) | 9.23%
CC(=O)N(Cc1ncc(C)o1)C1CCN(CCNC2CCCCC2)C1 (stereo not given) | 15.4%
CN(Cc1cccc(F)c1)S(=O)(=O)N1CCOCC1 | -1.97%
Cc1ccccc1C1(CNC(=O)NCCc2nnc3n2CCC3)CC1 | 2.48%
Cc1cccc(CN2CCn3c(COc4ncccn4)nnc3C2)n1 | -1.35%
Cn1cccc1C(=O)N1CCN2C[C@H](Oc3cccnc3)C[C@H]2C1 | 3.58%
CCC(O)CNC(=O)c1cc(COc2ccc(OC)cc2Cl)[nH]n1 (stereo not given) | -8.09%
Cc1ccccc1C(C(=O)NCc1nc(-c2ncccn2)no1)N(C)C (stereo not given) | 3.09%
CCN1CCC(CC(=O)NCCc2nc(C)cc(C)n2)CC1 | -8.06%
OC1COCCN(Cc2cc(-c3ccccc3OC(F)(F)F)no2)C1 (stereo not given) | -12.7%
CCCc1nc(C)cc(N2CCC3(CCC(=O)N(CCCO)C3)CC2)n1 | -5.81%
CNc1ccc(C)cc1C(=O)N[C@H]1C[C@H]2CN(C)CCN2C1 | -4.57%
COc1cnc(N2C[C@H](CO)C[C@H](CN3CCOCC3)C2)nc1 | -8.11%
COc1cc(F)ccc1-c1nc2c([nH]1)c(C1CC1)nn2C | -1.72%
COc1ccc(C(C(=O)O)N2CCN(C3CCCC3)CC2)cc1OC (stereo not given) | -17.1%
CCn1c(N)nc2cc(C(=O)NCc3cccc(C)c3C)cnc21 | 19.7%
Cc1cnn(CCCn2c(C)cc(C(F)(F)F)cc2=O)c1 | 0.529%
Cc1ccc(OCC(O)CNC(=O)C2(c3ccc(F)cc3)CC2)cc1 (stereo not given) | 0.675%
CN(Cc1ccc2nonc2c1)C(=O)c1ccc(C2CCCO2)s1 (stereo not given) | 12.1%

SMILES | cytotoxicity at 10 µM
CN(Cc1ccc2c(c1)OCO2)C(=O)c1ccc(C2CCCNC2)cc1 (stereo not given) | -11.8%
O=C(O)[C@]12CCCN(Cc3cccnc3)[C@@H]1CCN(c1cnccn1)C2 | 4.63%
c1ccc(CN2CCC(NCCSc3cnn[nH]3)C2)cc1 (stereo not given) | 1.12%
COc1ccccc1C(=O)Nc1ccc(OC2CCN(C)CC2)cc1 | -4.85%
O=C(NCc1ccc2c(c1)CCCO2)c1ccccc1C1CCNC1 (stereo not given) | 6.58%
COCCN(C)C[C@@H]1CN(c2nnc(C(C)C)s2)C[C@@H]1CO | -2.35%
Cc1ccc(N2CCC(N3C[C@@H](CN(C)C)[C@@H](CO)C3)CC2)cc1 | -0.608%
CCn1nc(CC(C)C)cc1C(=O)NCCCOC | -18.8%
CCn1nc(C)c(CNC(=O)c2cn(CCC3CCCCN3)nn2)c1C (stereo not given) | -1.96%
COc1cnc(N2CCC(Oc3ccccc3OC)(C(=O)O)CC2)nc1 | -13.5%
CN1C(=O)C(c2ccccc2)CC12CCN(CCOCCO)CC2 (stereo not given) | 39.8%
CN(C)C(=O)c1ccc2c(c1)N(C)C(CC(=O)NCc1ccno1)CO2 (stereo not given) | 12.4%
O=C(O)CCc1nc2nccc(C(F)(F)F)n2n1 | -1.36%
Cc1ccc(NC2CCN(C(=O)CCc3ccccc3)CC2)nn1 | -10.5%
Cc1ccc(CN(Cc2nc3c(cnn3C)c(=O)[nH]2)C(C)C)s1 | -5.48%
Cc1noc(C)c1C(=O)NCc1cccnc1N(C)C | -9.42%
Cc1nnc2n1CCN(Cc1ncc(-c3ccccc3)o1)C2 | -3.78%
CN(Cc1nccn1C)C1CCCN(Cc2noc(C3CC3)n2)C1 (stereo not given) | -3.54%
Cc1cc(CN(C)C(=O)NC2CCN(Cc3ccccn3)CC2)no1 | -17.4%
O=C1CCc2cc(-c3csc(CCN4CCOC4=O)n3)ccc2N1 | -12.2%
CCC(O)CN1CCN(C(=O)c2ccc(N(C)C)nn2)CC1 (stereo not given) | -6.83%
O=C(CCCn1cncn1)N1CCCC1c1noc(C2CC2)n1 (stereo not given) | -31.5%

SMILES | cytotoxicity at 10 µM
O=C(NCc1ccnc(-n2cccn2)c1)C1CC(=O)N(CC2CC2)C1 (stereo not given) | 5.48%
Cc1nn(C)c(N2CCOCC2)c1CNCc1ccccc1CO | -13.2%
CN(CC(=O)N1CCCC1c1cnn(C)c1)c1ccc(Cl)cn1 (stereo not given) | -6.14%
Cc1ccc(NC2CCN(C(=O)c3cccc(F)c3F)CC2)nn1 | -4.4%
CCOC1CCCN(C(=O)NCCc2ccn(-c3ccccc3)n2)C1 (stereo not given) | 3.13%
c1cnn(CC2CN(CCc3ccncc3)CCO2)c1 (stereo not given) | 2.74%
O=C(Nc1cc(F)ccc1OCC1CCCO1)c1ccccn1 (stereo not given) | 2.57%
Cc1ccc(NCc2cncc3c2CCN(C(=O)C2CC=CC2)C3)nn1 | -2.42%
Cc1nn(C)cc1-c1cncn1CCN(C)C1CCCC1 | -4.64%
O=C(N1CCCC1)N1CCO[C@H]2[C@@H](OCc3cccnc3)CC[C@@H]21 | -1.6%
CN(C)C(=O)COC[C@H]1CC[C@@H]2[C@@H](CCN2Cc2ccccn2)O1 | -18.7%
CCCNC(=O)c1cc2c(s1)CCN2C(=O)CN(C)C | 2.03%
CC(=O)N1CCC2(CCCN2Cc2cnn(C)c2)CC1 | -2.27%
COCCN1CCC2(C1)CN(c1ncccn1)C2 | 10.7%
CC(C)OCCCN(Cc1ccncc1)Cc1cc(F)cc(F)c1 | -25.6%
CN(C)C(=O)N1CCC2(CC1)CCN(c1ncccn1)C2 | -1.05%
Cc1cccc(CN2C[C@@H]3COC[C@]3(COCC(=O)N(C)C)C2)n1 | -1.95%
Cc1ccc(CN2CC[C@@H]3O[C@@H](C(=O)N4CCN(C)CC4)C[C@@H]32)cc1 | -3.62%
CC(C)c1nn(C)c(N(C)C)c1CNC1CCc2cc(F)ccc21 (stereo not given) | 1.93%
C=c1ccoc1=C1NN=C(CNCCn2cc(C)cn2)O1 | 1.12%
CC1=C(C#N)C(=O)NC(=O)/C1=C\c1c(C)[nH]n(-c2ccccc2)c1=O | 0.137%
O=C(NC1CCC(O)CC1)c1ccc2nc(-c3ccccc3)cn2c1 (stereo not given) | 8.99%
